Results: PMC3076536 (Journal of the American Chemical Society, 2011)

How the values were obtained:
[1] = target: T1, GSK3α (Homo sapiens, UniProt P49840); experiment: Radioactive [γ-33P]ATP kinase activity assay, GSK3α; format: biochemical
Procedure, shortened: (§1)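 Commercial human kinase and substrate were used, except the PAK1 kinase domain (residues 249–545), which was expressed and purified in-house. Serial inhibitor concentrations were preincubated 15 min with kinase and substrate in 20 mM MOPS pH 7.0, 30 mM MgCl₂, 0.8 μg/μL BSA and 5% DMSO. The reaction was started with ATP (final 100 μM) plus [γ-³³P]ATP. Reactions were spotted on P81 paper, washed and scintillation-counted. IC50 was the concentration giving background-corrected CPM at 50% of control.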

[2] = target: CLK2 (Homo sapiens, UniProt P49760); experiment: Millipore KinaseProfiler single-concentration screen, CLK2; format: biochemical; conditions: compound 10 nM, 10 μM ATP
Sequence of CLK2 (P49760 whole entry): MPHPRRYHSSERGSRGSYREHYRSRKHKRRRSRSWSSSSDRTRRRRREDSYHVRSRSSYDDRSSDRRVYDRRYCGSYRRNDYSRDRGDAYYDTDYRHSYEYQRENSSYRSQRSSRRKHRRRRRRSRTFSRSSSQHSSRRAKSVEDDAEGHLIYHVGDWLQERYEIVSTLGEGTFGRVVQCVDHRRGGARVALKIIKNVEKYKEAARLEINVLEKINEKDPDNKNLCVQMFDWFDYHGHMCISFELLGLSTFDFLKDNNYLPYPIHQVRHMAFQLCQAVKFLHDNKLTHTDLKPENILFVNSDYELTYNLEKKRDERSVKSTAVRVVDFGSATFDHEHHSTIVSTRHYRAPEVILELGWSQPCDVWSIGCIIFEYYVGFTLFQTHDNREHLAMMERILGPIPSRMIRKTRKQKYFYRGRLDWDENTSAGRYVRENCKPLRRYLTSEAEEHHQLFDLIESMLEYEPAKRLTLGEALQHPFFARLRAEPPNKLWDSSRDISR
Procedure, shortened: (§2)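 Single-concentration screen on a commercial panel of human wild-type kinases. Test compound was at 10 nM with 10 μM ATP. Only kinases whose assay concentration was at or below the inhibitor concentration were included, giving 102 kinases. Percentage kinase activity was measured in duplicate and averaged.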

[3] = target: T1, GSK3α; experiment: Millipore KinaseProfiler single-concentration screen, GSK3α; format: biochemical; conditions: compound 10 nM, 10 μM ATP
Procedure, shortened: as §2

[4] = target: PAK1 kinase domain (residues 249 to 545) (Homo sapiens, UniProt Q13153); experiment: Radioactive [γ-33P]ATP kinase activity assay, PAK1; format: biochemical; conditions: read-out: IC50 PAK1; 100 μM ATP
Sequence of PAK1 kinase domain (residues 249 to 545) (Q13153 249-545): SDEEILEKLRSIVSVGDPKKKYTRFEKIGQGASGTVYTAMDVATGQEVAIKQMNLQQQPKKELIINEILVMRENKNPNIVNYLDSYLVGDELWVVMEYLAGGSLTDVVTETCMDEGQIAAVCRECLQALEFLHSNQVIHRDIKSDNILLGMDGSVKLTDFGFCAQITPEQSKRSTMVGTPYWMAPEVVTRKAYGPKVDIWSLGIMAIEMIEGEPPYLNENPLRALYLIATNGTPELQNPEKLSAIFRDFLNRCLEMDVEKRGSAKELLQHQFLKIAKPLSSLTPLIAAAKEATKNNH
Procedure, shortened: as §1

[5] = target: T2, GSK3β (Homo sapiens, UniProt P49841); experiment: Radioactive [γ-33P]ATP kinase activity assay, GSK3β; format: biochemical; conditions: read-out: IC50 GSK3β; 100 μM ATP
T2 sequence (P49841 whole entry): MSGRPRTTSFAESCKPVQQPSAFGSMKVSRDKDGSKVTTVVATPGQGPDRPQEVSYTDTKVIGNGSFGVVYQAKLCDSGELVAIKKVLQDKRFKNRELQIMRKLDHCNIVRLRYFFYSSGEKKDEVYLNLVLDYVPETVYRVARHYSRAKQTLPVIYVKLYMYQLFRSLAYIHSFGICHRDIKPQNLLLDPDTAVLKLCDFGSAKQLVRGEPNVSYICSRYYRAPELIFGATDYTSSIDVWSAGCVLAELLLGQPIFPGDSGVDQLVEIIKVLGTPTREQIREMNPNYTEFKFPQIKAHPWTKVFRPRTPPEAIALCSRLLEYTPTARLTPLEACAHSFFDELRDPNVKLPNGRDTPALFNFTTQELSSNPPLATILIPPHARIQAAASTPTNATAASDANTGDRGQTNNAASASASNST
Procedure, shortened: as §1

[6] = target: FLT4 (Homo sapiens, UniProt P35916); experiment: Radioactive [γ-33P]ATP kinase activity assay, FLT4; format: biochemical; conditions: read-out: IC50 FLT4; 100 μM ATP
Sequence of FLT4 (P35916 25-1363): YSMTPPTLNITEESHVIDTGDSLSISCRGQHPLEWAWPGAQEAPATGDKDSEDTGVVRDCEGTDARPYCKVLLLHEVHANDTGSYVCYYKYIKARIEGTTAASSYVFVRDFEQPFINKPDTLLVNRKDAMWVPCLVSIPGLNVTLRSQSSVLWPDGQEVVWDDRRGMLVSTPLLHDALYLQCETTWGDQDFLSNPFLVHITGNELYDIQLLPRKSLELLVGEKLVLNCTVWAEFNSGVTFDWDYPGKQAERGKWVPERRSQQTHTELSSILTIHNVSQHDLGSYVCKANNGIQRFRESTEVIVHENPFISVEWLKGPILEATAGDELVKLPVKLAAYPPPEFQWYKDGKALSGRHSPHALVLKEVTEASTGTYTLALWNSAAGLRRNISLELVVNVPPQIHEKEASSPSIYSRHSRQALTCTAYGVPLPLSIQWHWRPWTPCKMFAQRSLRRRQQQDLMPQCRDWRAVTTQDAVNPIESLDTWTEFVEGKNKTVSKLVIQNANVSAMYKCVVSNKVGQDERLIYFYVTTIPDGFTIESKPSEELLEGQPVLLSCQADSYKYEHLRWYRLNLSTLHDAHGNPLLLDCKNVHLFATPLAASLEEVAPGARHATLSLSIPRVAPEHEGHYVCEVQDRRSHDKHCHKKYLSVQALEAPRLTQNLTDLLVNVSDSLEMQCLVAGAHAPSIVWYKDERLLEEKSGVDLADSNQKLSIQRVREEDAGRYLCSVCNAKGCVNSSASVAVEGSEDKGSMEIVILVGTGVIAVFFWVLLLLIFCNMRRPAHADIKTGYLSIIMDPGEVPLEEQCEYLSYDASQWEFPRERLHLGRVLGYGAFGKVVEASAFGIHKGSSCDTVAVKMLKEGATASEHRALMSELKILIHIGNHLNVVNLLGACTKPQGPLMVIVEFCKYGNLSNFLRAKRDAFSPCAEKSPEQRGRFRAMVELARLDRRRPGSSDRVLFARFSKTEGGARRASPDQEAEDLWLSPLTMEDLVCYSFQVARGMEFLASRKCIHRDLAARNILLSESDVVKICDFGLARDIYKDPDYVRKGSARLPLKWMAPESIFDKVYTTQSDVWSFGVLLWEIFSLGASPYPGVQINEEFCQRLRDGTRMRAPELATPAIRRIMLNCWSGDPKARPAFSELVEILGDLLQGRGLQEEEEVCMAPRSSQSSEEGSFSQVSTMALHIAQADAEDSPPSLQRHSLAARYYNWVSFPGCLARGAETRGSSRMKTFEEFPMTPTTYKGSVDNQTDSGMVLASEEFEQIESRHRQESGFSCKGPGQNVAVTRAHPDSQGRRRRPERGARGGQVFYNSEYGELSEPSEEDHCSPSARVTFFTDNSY
Procedure, shortened: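 Radiometric assay with commercial human FLT4 and substrate. Serial inhibitor concentrations were preincubated 45 min with kinase and substrate in 20 mM MOPS pH 7.0, 30 mM MgCl₂, 0.8 μg/μL BSA and 5% DMSO. The reaction was started with ATP (final 100 μM) containing [γ-³³P]ATP. Reactions were stopped on P81 paper, washed and scintillation-counted. IC50 was the concentration giving 50% of control CPM after background correction.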

[7] = target: T3, PIM1 (Homo sapiens, UniProt P11309); experiment: Millipore KinaseProfiler single-concentration screen, PIM1; format: biochemical; conditions: compound 10 nM, 10 μM ATP
T3 sequence (P11309 whole entry): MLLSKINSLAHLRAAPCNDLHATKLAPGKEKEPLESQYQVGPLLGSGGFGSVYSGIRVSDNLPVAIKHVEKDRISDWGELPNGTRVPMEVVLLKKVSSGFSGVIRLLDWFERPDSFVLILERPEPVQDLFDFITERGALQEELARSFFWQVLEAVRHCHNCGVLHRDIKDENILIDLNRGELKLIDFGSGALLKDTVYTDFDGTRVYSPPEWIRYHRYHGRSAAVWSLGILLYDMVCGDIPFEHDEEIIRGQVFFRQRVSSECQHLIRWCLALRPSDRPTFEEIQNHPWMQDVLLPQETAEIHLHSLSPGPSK
Procedure, shortened: as §2

[8] = system: panels of human wild type protein kinases; experiment: Millipore KinaseProfiler selectivity profile over whole panel; format: biochemical; conditions: compound 10 nM, 10 μM ATP, panel of 102 kinases
Procedure, shortened: as §2

[9] = target: MLCK; experiment: Radioactive [γ-33P]ATP kinase activity assay, MLCK; format: biochemical, human; conditions: read-out: IC50 MLCK; 100 μM ATP
Procedure, shortened: as §1

[10] = target: DAPK1 (Homo sapiens, UniProt P53355); experiment: Radioactive [γ-33P]ATP kinase activity assay, DAPK1; format: biochemical; conditions: read-out: IC50 DAPK1; 100 μM ATP
Sequence of DAPK1 (P53355 whole entry): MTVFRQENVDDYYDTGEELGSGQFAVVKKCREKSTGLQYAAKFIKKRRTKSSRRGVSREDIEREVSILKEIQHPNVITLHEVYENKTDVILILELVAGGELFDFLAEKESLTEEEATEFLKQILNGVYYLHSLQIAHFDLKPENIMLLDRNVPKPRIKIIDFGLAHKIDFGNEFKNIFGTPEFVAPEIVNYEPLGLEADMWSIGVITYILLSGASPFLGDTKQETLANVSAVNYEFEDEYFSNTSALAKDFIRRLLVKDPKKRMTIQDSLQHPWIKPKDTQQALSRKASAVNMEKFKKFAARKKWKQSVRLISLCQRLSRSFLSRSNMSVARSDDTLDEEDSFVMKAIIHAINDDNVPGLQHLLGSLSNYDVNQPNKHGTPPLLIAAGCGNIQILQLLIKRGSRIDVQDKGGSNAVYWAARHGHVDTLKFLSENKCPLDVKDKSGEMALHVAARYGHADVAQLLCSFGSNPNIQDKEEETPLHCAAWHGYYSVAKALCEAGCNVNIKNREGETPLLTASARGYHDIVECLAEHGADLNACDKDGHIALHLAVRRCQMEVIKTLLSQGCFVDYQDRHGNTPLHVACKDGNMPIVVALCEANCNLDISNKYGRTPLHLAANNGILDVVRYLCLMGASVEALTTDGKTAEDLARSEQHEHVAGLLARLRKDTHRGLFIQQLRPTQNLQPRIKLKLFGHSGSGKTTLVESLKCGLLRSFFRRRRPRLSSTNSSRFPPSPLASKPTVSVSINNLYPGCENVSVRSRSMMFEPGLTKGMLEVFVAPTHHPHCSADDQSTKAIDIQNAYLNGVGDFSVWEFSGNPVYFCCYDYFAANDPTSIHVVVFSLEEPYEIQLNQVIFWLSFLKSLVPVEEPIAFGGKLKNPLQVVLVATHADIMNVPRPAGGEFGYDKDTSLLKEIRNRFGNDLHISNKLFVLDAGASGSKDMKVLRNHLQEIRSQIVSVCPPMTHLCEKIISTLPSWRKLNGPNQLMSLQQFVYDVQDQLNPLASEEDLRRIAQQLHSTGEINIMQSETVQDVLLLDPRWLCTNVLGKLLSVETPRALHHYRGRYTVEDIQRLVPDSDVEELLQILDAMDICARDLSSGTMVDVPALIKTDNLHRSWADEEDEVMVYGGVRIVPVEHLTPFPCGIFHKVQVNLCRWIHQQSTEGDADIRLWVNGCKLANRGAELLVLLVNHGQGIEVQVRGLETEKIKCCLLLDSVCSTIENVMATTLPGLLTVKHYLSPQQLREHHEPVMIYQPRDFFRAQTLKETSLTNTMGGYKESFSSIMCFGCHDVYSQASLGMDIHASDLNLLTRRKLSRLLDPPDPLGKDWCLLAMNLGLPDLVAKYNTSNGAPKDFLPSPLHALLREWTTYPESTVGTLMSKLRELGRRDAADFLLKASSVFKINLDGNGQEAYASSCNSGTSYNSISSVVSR
Procedure, shortened: as §1

[11] = target: T2, GSK3β; experiment: Millipore KinaseProfiler single-concentration screen, GSK3β; format: biochemical; conditions: compound 10 nM, 10 μM ATP
Procedure, shortened: as §2

[12] = target: T3, PIM1; experiment: Radioactive [γ-33P]ATP kinase activity assay, PIM1; format: biochemical; conditions: read-out: IC50 PIM1; 100 μM ATP
Procedure, shortened: as §1

T1 sequence (P49840 whole entry, the tested form may be a part): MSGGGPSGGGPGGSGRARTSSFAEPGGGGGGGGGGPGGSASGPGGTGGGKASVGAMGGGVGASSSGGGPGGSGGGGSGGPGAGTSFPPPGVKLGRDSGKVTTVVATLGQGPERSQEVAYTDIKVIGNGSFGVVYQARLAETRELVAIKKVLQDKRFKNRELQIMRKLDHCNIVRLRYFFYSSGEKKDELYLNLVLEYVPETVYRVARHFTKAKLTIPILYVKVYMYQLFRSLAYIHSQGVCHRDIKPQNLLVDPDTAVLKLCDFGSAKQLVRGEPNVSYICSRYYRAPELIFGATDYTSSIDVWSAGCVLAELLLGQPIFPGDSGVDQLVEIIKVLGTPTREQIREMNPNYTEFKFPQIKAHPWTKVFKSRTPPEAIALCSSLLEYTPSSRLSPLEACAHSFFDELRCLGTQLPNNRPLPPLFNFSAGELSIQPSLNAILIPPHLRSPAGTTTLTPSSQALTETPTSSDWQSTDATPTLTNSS

IC50 value ratio of GSK3α/PAK1 ([1]; 100 μM ATP): < 0.000009 | selectivity for the α- over β-isoform of GSK3 ([1]; IC50 ratio, 100 μM ATP): ca. 7 fold | lower IC50 value compared to respective pyridocarbazole ligand, GSK3α ([1]; metal complex vs free ligand): 8890 fold | IC50 ([1]; read-out: IC50 GSK3α, 100 μM ATP): 0.9 nM | residual activity CLK2 [2]: 33% | residual activity GSK3α [3]: 6% | IC50 [4]: > 100000 nM | IC50 [5]: 6 nM | IC50 [6]: 1180 nM | residual activity PIM1 [7]: 13% | IC50 [9]: 22 nM | IC50 [10]: 22800 nM | residual activity GSK3β [11]: 58% | IC50 [12]: 14 nM
SMILES: Nc1cnc2c(c1)c1c(c3c4ccccc4[n-]c23)C(=O)NC1=O.[C-]#[O+].[Cl][Ru+3].[NH-]Cc1ccccn1 [Λ-OS1]
number of kinases out of 102 with activity higher than 75% [8]: 98
